Format in all cases: cell-based
For data set [1], the target named is T1, Perforin-1 (Homo sapiens) (UniProt P14222).
T1 sequence (whole entry): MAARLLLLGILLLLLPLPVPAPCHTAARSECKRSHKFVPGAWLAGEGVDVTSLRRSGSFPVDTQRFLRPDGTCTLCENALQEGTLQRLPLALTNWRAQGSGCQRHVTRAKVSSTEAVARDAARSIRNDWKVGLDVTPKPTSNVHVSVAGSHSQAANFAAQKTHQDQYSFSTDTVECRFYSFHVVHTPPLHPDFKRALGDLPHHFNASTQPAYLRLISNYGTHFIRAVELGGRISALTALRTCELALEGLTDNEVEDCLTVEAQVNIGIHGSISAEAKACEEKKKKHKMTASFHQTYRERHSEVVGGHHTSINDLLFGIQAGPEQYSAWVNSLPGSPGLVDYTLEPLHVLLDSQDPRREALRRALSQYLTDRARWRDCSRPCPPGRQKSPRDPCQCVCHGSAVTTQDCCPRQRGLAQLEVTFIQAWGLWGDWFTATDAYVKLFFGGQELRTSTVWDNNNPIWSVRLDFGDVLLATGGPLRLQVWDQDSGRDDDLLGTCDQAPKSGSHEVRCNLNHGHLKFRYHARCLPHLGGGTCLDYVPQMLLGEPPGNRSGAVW
The data set is described as follows: Inhibition of perforin released from human KHYG-1 NK cells assessed as inhibition of perforin-mediated lysis of human K562 cells at 20 uM by [51Cr] release assay in absence of serum. The method, boiled down: (§1)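 KHYG-1 cells (4 × 10⁵/mL, RPMI + 0.1% BSA) received either BSA medium or 10% mouse serum final, then compound at 20 µM for 20 min at rt. K562 cells labelled with 75 µCi ⁵¹Cr (90 min, 37 °C) and washed were added at E:T 2:1 for 4 h at 37 °C. ⁵¹Cr release was gamma-counted. Specific lysis used spontaneous/maximum release, and inhibition was taken vs untreated control. Triplicate wells; ≥3 determinations.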

The nature of data set [2]: Cytotoxicity against human KHYG-1 NK cells assessed as cell viability at 20 uM after 18 to 24 hrs by trypan blue assay. The settings on record: read-out: Activity. An outline of the steps: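 KHYG-1 NK cells were suspended at 4 × 10⁵ cells/mL in RPMI + 0.1% BSA and treated with compound at rt for 20 min. Instead of target cells, RPMI + 0.1% BSA was added, followed by 4 h at 37 °C. Cells were washed ×3 and kept in complete medium for 18–24 h at 37 °C. Trypan blue viable/total counts gave % viability vs a DMSO control. Values are the mean of ≥3 determinations.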

In data set [3] the target is T1, Perforin-1 (Homo sapiens). Description: Inhibition of perforin released from human KHYG-1 NK cells assessed as inhibition of perforin-mediated lysis of human K562 cells at 20 uM by [51Cr] release assay in presence of 10% mouse serum. An outline of the steps:
as §1

Data set [4] concerns the target T1, Perforin-1 (Homo sapiens). Description: Inhibition of recombinant perforin-mediated lysis of Jurkat cells assessed as [51Cr] release at 20 uM preincubated with perforin for 30 mins followed by incubation with [51Cr]-labeled Jurkat cells by gamma counting. An outline of the steps: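 Compound at 20 µM was preincubated with recombinant perforin for 30 min, with DMSO as negative control. Jurkat cells were labelled with 100 µCi ⁵¹Cr for 1 h, washed ×3 and used at 1 × 10⁵/mL in RPMI + 0.1% BSA. They were added and incubated for 4 h at 37 °C. Supernatant radioactivity was measured by gamma counting. Triplicate points.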

The target in data set [5] is Pneumolysin (Streptococcus pneumoniae serotype 4 (strain ATCC BAA-334 / TIGR4)) (UniProt P0C2J9). Description: Inhibition of Streptococcus pneumoniae pneumolysin-mediated lysis of Jurkat cells assessed as [51Cr] release at 20 uM […] for 30 mins followed by incubation with [51Cr]-labeled Jurkat cells by gamma counting. An outline of the steps: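 Single 20 µM concentration, preincubated 30 min with pneumolysin in place of perforin, with DMSO as negative control. Jurkat cells were labelled 1 h with 100 µCi ⁵¹Cr, washed three times, and resuspended at 1 × 10⁵ cells/mL in RPMI with 0.1% BSA. Labelled cells were then added for 4 h at 37 °C, and supernatant radioactivity was gamma-counted.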

Activity calls are given as the source filed them. The rule behind the calls is not given here.

Sequence of Pneumolysin (Streptococcus pneumoniae serotype 4 (strain ATCC BAA-334 / TIGR4)) (P0C2J9 whole entry): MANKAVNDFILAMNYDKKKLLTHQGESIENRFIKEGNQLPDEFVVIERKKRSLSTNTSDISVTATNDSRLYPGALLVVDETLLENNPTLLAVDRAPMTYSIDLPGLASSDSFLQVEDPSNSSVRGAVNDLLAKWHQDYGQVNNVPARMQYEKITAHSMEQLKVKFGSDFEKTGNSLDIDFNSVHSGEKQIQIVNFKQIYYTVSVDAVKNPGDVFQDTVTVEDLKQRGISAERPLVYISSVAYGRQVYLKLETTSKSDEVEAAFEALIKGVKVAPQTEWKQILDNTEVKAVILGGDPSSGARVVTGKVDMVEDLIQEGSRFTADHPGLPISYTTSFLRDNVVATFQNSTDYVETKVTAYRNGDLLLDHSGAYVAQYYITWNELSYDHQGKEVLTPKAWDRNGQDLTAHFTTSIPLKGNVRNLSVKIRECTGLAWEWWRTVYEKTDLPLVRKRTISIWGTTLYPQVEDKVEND

For the compound `O=C1NC(=S)N/C1=C/c1ccc(-c2ccc3c(c2)COC3=O)cn1`, the inhibition stood at 37% in data set [1] and 20% in data set [3]. The viability at 20 µM in data set [2] amounted to 92%.

On to `O=C1NC(=S)N/C1=C/c1csc(-c2ccc3c(c2)COC3=O)n1`, for which the results for the inhibition in data set [1] and in data set [3] were 11% and 2%, respectively. Moreover, the viability at 20 µM in data set [2] stood at 25%.

As for `O=C1NC(=S)NC(=O)C1=Cc1ccc(-c2ccc3c(c2)COC3=O)s1`, the inhibition in data set [1] came to 91%; in data set [3], 73%. Also, the viability at 20 µM in data set [2] is 38%.

Regarding `O=C1NC(=S)N/C1=C/c1ccc(-c2ccc3c(c2)COC3=O)s1`, the inhibition in data set [1] worked out at 53%; in data set [3], 38.9%. Besides, the viability at 20 µM in data set [2] was determined as 88%.

As to `O=C1NC(=S)N/C1=C/c1cc2cc(-c3ccc4c(c3)COC4=O)ccc2s1`, the inhibition was found to be 51% in data set [1] and 17% in data set [3]. For the same compound, the viability at 20 µM in data set [2] is 27%.

`O=C1NC(=S)N/C1=C/c1cc(-c2ccc3c(c2)COC3=O)ns1`: the inhibition in data set [1] came out at 45%; in data set [3], 26%. For the same compound, in data set [2], the viability at 20 µM stood at 57%.

As to `O=C1NC(=S)N/C1=C/c1nc(-c2ccc3c(c2)COC3=O)cs1`, the inhibition worked out at 30% in data set [1] and 13% in data set [3]. In addition, in data set [2], the viability at 20 µM was determined as 91%.

As for `O=C1NC(=S)N/C1=C/c1cc(-c2ccc3c(c2)COC3=O)no1`, the inhibition in data set [1] worked out at 41%; in data set [3] it was 23%. The viability at 20 µM in data set [2] worked out at 63%.

As to `O=C1NC(=S)N/C1=C/c1cc2ccc(-c3ccc4c(c3)COC4=O)cc2s1`, the inhibition in data set [1] came out at 46%; in data set [3], 25%. For the same compound, the viability at 20 µM in data set [2] was 19.7%.

Turning to `O=C1NC(=S)N/C1=C/c1cc2cc(-c3ccc4c(c3)COC4=O)ccc2[nH]1`, the inhibition in data set [1] stood at 91%; in data set [3], 83%. Besides, in data set [2], the viability at 20 µM worked out at 23.2%.

Turning to `O=C1NC(=O)/C(=C\c2ccc(-c3ccc4c(c3)COC4=O)s2)N1`, the inhibition was found to be 54% in data set [1] and 64% in data set [3]. Further, the viability at 20 µM in data set [2] was found to be 91.5%.

Turning to `O=C1NC(=S)N/C1=C/c1cc2ccc(-c3ccc4c(c3)COC4=O)cc2[nH]1`, the inhibition in data set [1] and in data set [3] was 100% throughout. The viability at 20 µM in data set [2] stood at 10%.

Regarding `O=C1NC(=S)N/C1=C/c1cnc(-c2ccc3c(c2)COC3=O)s1`, the inhibition in data set [1] was found to be 45%; in data set [3], 27%. The viability at 20 µM in data set [2] is 68%.

`O=C1NC(=S)N/C1=C/c1ccc(-c2ccc3c(c2)COC3=O)o1`: the inhibition entry in data set [4] is “Active”. The inhibition in data set [1] is 74%; in data set [3], 23%. In addition, the viability at 20 µM in data set [2] turned out to be 66%. Moreover, the inhibition result in data set [5] was “inactive”.

As to `O=C1NC(=O)C(=Cc2ccc(-c3ccc4c(c3)COC4=O)s2)C(=O)N1`, the inhibition worked out at 52% in data set [1] and 10% in data set [3]. Moreover, the viability at 20 µM in data set [2] came out at 77.6%.

On to `O=C1NC(=S)N/C1=C/c1ccc(-c2ccc3c(c2)COC3=O)cc1`, for which the inhibition in data set [1] amounted to 28%; in data set [3], 30%. The viability at 20 µM in data set [2] came out at 59%.

Regarding `O=C1NC(=S)N/C1=C/c1cc(-c2ccc3c(c2)COC3=O)cs1`, the inhibition in data set [1] was 49%; in data set [3], 42%. In addition, the viability at 20 µM in data set [2] was 55%.

Take `O=C1NC(=O)/C(=C\c2ccc(-c3ccc4c(c3)COC4=O)s2)S1`: the values for the inhibition in data set [1] and in data set [3] were 36% and 12%, respectively. Further, the viability at 20 µM in data set [2] amounted to 19%.

Turning to `Cc1cc2c(c(=S)[nH]1)C(=O)OC2=Cc1csc2ccccc12`, the inhibition in data set [1] came to 41%; in data set [3], 10.3%. The viability at 20 µM in data set [2] amounted to 77%.

Take `O=C1NC(=S)N/C1=C/c1ccc2cc(-c3ccc4c(c3)COC4=O)ccc2n1`: the results for the inhibition in data set [1] and in data set [3] were 60% and 35%, respectively. For the same compound, in data set [2], the viability at 20 µM came to 48.5%.

On to `O=C1NC(=S)N/C1=C/c1ccc2ccc(-c3ccc4c(c3)COC4=O)cc2n1`, for which the inhibition in data set [1] came to 52%; in data set [3], 38%. In data set [2], the viability at 20 µM came to 59%.

For `O=C1NC(=S)N/C1=C/c1cc2cc(-c3ccc4c(c3)COC4=O)ccc2o1`, the figures for the inhibition in data set [1] and in data set [3] were 61% and 35%, respectively. The viability at 20 µM in data set [2] is 29.9%.

By inhibition is commonly meant the share of the control response that was lost under treatment.

(Values after ChEMBL document CHEMBL1933048, “Inhibition of the pore-forming protein perforin by a series of aryl-substituted isobenzofuran-1(3H)-ones” (Bioorg Med Chem, 2012).)
